Structures can show the parent of a compound that is named as a salt.
Legend:
PTP1B = target: T1, PTP1B (Homo sapiens, UniProt P18031); test: In vitro dephosphorylation assay, phosphate sensor reagent, p-NPP substrate; type: biochemical; details: from IC50 values of Table 2
T1 sequence (P18031 1-435): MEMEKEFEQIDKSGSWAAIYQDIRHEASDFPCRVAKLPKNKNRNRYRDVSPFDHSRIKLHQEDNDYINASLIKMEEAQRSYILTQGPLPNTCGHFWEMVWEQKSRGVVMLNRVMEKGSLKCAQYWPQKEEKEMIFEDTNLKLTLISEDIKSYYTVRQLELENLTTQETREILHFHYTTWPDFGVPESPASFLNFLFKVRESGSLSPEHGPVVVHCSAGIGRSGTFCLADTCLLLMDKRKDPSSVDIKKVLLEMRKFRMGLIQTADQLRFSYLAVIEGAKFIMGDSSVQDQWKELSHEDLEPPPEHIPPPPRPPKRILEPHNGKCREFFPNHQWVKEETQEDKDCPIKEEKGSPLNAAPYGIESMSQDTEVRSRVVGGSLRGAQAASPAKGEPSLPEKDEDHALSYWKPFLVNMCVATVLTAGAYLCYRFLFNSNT
Procedure, shortened: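 Human recombinant PTPRZ1 and PTP1B, each at 0.1 μM, tested against test compound at 0.001–100 μM with p-NPP as substrate. Released inorganic phosphate was detected with a phosphate sensor reagent as a fluorescence increase (excitation 430 nm, emission 450 nm). IC50 values were calculated for each enzyme, and selectivity was judged by comparing the PTPRZ1 and PTP1B IC50s.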

PTPRZ1 = PTPRZ1 (Homo sapiens, UniProt P23471); test: In vitro dephosphorylation assay, phosphate sensor reagent, p-NPP substrate; type: biochemical; details: for inhibition at 1 µM: read-out: inhibition of the phosphatase activity of PTPRZ1
Procedure, shortened: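 Single-concentration screen: human recombinant PTPRZ1 (0.1 μM) incubated with test compound at 1.0 μM and p-NPP substrate. Phosphate release was detected with a phosphate sensor reagent by fluorescence (excitation 430 nm, emission 450 nm) and expressed as percent inhibition of phosphatase activity.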

HeLa cells = test: Total tyrosine phosphorylation ELISA; type: cell-based; details: at any of 0.1, 1.0 and 10.0 μM
Procedure, shortened: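 HeLa cells in RPMI-1640 with 10% FBS were seeded at 2 × 10^4 cells/well in triplicate and serum-starved 24 h. They were then treated 10 min with test compound at 0.1, 1.0 or 10.0 μM, with 0.25% DMSO as vehicle control and EGF (50 ng/mL, 10 min) as positive control. Total phosphotyrosine was measured with a tyrosine phosphorylation ELISA kit and compared with vehicle.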

[1] = In vivo permeability study, GC-MS detection in plasma and brain; details: mice, 1h post-gavage, 60 mg/kg
Procedure, shortened: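 Mice were dosed by oral gavage at 60 mg/kg and killed 1 h later; brain and plasma were collected. Brain (50–100 mg) was bead-homogenised in ethyl acetate, then the supernatant was dried and taken up in heptane. Plasma (100 μL) was precipitated with 3 volumes of cold methanol at -2 °C for 20 min, dried and reconstituted in heptane. Samples were analysed by GC-MS (EI 70 eV), quantifying the extracted ion at m/z 191.0137 (LOQ ~70 ng/mL).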

TrkA (Tyr490) = test: Western blot of TrkA phosphorylation in SH-SY5Y cells; type: cell-based, human; details: SH-SY5Y cells, 1.0, 5.0 and 10.0 μM, 20 minutes
Procedure, shortened: (§1)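 Human SH-SY5Y cells, grown in EMEM/F12 (1:1) with 10% FBS at 37 °C and 5% CO2, were switched to serum-free medium just before treatment. They were then exposed to test compound (1.0, 5.0, 10.0 μM) or DMSO vehicle for 20 min and lysed in Tris-HCl pH 7.5/Triton buffer with phosphatase and protease inhibitors. Lysate (20 μg protein) was run on SDS-PAGE and blotted to PVDF. Blots were probed for phospho-TrkA (Y490) or phospho-ALK (Y1278), reprobed for total TrkA or ALK, and detected by ECL. Densitometry data are mean ± S.E.M., analysed by one-way ANOVA with Tukey post-hoc.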

PC12 cells = test: Amphetamine-induced toxicity, cell viability by MTT; type: cell-based, Rat; details: amphetamine 1 mM, compound 1.0 μM, 24 hours
Procedure, shortened: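 Rat PC12 cells grown in RPMI-1640 with 10% FBS, seeded at 10^4 cells/well, then co-incubated with amphetamine (1.0 mM) and test compound (1.0 μM). For MTT, cells were PBS-washed and given fresh medium with MTT (5 mg/mL stock) for 4 h. Formazan was dissolved in DMSO with 10 min shaking at RT, and absorbance read at 570 nm. Data are mean ± S.E.M., analysed by one-way ANOVA with Tukey post-hoc.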

alcohol-induced reward = details: mice; cited from earlier work
ALK (Tyr1278) = test: Western blot of ALK phosphorylation in SH-SY5Y cells; type: cell-based, human; details: SH-SY5Y cells, 1.0, 5.0 and 10.0 μM, 20 minutes
Procedure, shortened: as §1

Sequence of PTPRZ1 (P23471 25-2315): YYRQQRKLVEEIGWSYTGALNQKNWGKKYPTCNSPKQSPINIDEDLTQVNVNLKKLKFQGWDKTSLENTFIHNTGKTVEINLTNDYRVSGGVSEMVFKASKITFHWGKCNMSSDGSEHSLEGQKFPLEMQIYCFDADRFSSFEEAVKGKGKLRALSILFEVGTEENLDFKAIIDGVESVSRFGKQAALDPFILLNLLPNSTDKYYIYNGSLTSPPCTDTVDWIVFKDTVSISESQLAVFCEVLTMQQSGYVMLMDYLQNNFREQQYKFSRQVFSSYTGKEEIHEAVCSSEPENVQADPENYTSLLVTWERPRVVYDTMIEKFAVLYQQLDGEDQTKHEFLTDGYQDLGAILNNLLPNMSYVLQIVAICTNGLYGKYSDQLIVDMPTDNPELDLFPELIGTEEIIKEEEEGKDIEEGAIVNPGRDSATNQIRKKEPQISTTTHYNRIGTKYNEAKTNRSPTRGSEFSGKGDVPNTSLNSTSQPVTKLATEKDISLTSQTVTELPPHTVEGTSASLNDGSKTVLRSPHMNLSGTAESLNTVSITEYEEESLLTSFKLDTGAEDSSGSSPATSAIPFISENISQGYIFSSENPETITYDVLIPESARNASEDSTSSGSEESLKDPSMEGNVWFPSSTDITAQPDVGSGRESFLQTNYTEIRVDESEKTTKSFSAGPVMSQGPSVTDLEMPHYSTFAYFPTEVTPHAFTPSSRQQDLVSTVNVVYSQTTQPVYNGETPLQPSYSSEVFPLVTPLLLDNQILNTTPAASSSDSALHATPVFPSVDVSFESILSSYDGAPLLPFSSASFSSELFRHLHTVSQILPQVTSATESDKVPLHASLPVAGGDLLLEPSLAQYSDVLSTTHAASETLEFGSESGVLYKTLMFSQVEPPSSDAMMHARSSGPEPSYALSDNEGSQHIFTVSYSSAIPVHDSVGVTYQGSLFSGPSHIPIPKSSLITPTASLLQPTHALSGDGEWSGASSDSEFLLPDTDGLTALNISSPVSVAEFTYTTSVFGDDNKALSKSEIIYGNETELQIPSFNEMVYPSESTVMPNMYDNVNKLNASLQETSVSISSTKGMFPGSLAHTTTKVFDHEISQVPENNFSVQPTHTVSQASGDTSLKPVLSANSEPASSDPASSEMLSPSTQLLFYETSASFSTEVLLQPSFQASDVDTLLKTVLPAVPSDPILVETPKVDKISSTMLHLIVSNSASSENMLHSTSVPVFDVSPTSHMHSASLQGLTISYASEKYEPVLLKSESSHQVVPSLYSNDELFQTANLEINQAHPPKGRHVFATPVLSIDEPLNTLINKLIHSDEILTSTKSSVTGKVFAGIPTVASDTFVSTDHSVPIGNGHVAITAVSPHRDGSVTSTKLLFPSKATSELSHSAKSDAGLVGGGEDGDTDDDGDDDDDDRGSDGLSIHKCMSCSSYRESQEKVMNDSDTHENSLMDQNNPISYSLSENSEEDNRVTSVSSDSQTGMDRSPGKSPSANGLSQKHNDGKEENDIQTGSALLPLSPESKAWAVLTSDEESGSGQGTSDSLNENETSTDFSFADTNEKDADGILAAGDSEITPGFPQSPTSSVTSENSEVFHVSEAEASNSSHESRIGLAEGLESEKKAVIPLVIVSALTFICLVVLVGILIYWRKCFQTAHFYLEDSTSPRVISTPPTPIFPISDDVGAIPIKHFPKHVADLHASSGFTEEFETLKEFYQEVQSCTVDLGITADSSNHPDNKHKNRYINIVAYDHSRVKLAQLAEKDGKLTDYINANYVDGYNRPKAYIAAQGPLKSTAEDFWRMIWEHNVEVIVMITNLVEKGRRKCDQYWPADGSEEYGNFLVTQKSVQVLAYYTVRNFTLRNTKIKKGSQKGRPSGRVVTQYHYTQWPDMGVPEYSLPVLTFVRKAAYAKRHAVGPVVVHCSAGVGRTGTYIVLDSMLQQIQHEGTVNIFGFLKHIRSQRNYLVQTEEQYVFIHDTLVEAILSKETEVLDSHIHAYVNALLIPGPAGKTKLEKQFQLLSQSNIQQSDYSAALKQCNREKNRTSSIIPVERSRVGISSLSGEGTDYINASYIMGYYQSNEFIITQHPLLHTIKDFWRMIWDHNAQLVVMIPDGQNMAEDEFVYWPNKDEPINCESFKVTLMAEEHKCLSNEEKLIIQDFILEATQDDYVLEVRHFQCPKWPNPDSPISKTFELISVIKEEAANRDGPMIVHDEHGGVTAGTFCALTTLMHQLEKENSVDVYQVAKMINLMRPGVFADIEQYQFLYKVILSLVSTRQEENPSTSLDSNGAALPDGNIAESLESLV

O=C(Cc1ccc(SC(F)(F)F)cc1)NCc1ccc(SC(F)(F)F)cc1 [4c, N-(4-((Trifluoromethyl)thio)benzyl)-2-(4-((trifluoromethyl)thio)phenyl)acetamide]
selectivity PTPRZ1 versus PTP1B (PTP1B): remarkable selectivity against PTP1B

O=C(Cc1ccc(S(=O)(=O)C(F)(F)F)cc1)Nc1ccc(S(=O)(=O)C(F)(F)F)cc1 [5b, N,2-bis(4-((trifluoromethyl)sulfonyl)phenyl)acetamide]
inhibition at 1 µM (PTPRZ1): ≥ 10%

FC(F)(F)Sc1ccc(COc2ccc(SC(F)(F)F)cc2)cc1 [10a, (Trifluoromethyl)(4-((4-((trifluoromethyl)thio)benzyl)oxy)phenyl)sulfane]
selectivity PTPRZ1 versus PTP1B (PTP1B): strongly and selectively inhibit PTPRZ1 | increase of Phospho-Tyr levels (HeLa cells): ≥ 10% | ability to cross the BBB [1]: can cross the BBB | inhibition at 1 µM (PTPRZ1): ≥ 10% | increase of tyrosine phosphorylation of TrkA (TrkA (Tyr490)): 2–3 fold | effect on amphetamine-induced loss of PC12 cell viability (PC12 cells): significantly prevented amphetamine-induced loss of PC12 cell viability | effect on alcohol-induced reward (alcohol-induced reward): completely blocked alcohol-induced reward in mice

FC(F)(F)Sc1ccc(CNCc2ccc(SC(F)(F)F)cc2)cc1 [12b, Bis(4-((trifluoromethyl)thio)benzyl)amine hydrochloride]
selectivity PTPRZ1 versus PTP1B (PTP1B): strongly and selectively inhibit PTPRZ1 | inhibition at 1 µM (PTPRZ1): ≥ 10% | increase of tyrosine phosphorylation of TrkA (TrkA (Tyr490)): 2–3 fold | increase in phosphorylation of ALK 140 kDa isoform (ALK (Tyr1278)): 2 fold | effect on amphetamine-induced loss of PC12 cell viability (PC12 cells): the same trend was observed

FC(F)(F)Sc1ccc(NCc2ccccc2)cc1 [12d, N-benzyl-4-((trifluoromethyl)thio)aniline]
increase of Phospho-Tyr levels (HeLa cells): ≥ 10% | inhibition at 1 µM (PTPRZ1): ≥ 10%

O=S(=O)(c1ccc(COc2ccc(S(=O)(=O)C(F)(F)F)cc2)cc1)C(F)(F)F [compound 1, 1-((Trifluoromethyl)sulfonyl)-4-((4-((trifluoromethyl)sulfonyl)benzyl)oxy)benzene, reference compound]
PTPRZ1 phosphatase activity inhibition (PTPRZ1): failed to inhibit PTPRZ1 phosphatase activity

FC(F)(F)Sc1ccc(CN(Cc2ccc(SC(F)(F)F)cc2)Cc2ccc(SC(F)(F)F)cc2)cc1 [compound 13, tris(4-((trifluoromethyl)thio)benzyl)amine]
increase of Phospho-Tyr levels (HeLa cells): ≥ 10%

Reference: publication PMC5817915 (European journal of medicinal chemistry, 2017)
